Active and inactive are the calls of the source. The rule behind the calls is not given here.
Experiments:
[1] = target: T1, [Pyruvate dehydrogenase (acetyl-transferring)] kinase isozyme 1, mitochondrial (Homo sapiens, UniProt Q15118); assay: Inhibition of PDK1 in human MCF7 cells assessed as increase in oxygen consumption rate at 20 uM after 12 hrs; type: cell-based
How it was run: (§1)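 MCF-7 cells at 2.7×10⁴ cells/well in XF24 plates, attached, then grown 24 h at 37 °C in 5% CO2. Treated 12 h at 5, 10 or 20 µM, rinsed into glycolysis stress-test medium and held 1 h at 37 °C without CO2. OCR, ECAR and PPR then measured on a Seahorse XFe24 analyser. Significance P < 0.05 versus untreated control.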

[2] = target: T1, [Pyruvate dehydrogenase (acetyl-transferring)] kinase isozyme 1, mitochondrial; assay: Inhibition of PDK1 in human MCF7 cells assessed as decrease in extracellular acidification rate at 20 uM after 12 hrs; type: cell-based; how it was run: as §1
[3] = target: T1, [Pyruvate dehydrogenase (acetyl-transferring)] kinase isozyme 1, mitochondrial; assay: Inhibition of PDK1 in human MCF7 cells assessed as decrease in proton production rate at 20 uM after 12 hrs; type: cell-based; how it was run: as §1
[4] = target: T1, [Pyruvate dehydrogenase (acetyl-transferring)] kinase isozyme 1, mitochondrial; assay: Inhibition of PDK1 in human MCF7 cells assessed as increase in ratio of oxygen consumption rate to extracellular acidification rate at 20 uM after 12 hrs; type: cell-based; how it was run: as §1
MCF7 [5] = assay: Reversal of hyperpolarized mitochondrial membrane potential in human MCF7 cells assessed as cells with vital and intact mitochondrial membranes at 20 uM after 12 hrs by JC1 staining-based flow cytometric analysis; type: functional
How it was run: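 MCF-7 cells treated 12 h (5, 10 or 20 µM), then stained with JC-1. Depolarization read as the ratio of green J-monomer to red J-aggregate fluorescence.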

MCF7 [6] = assay: Induction of mitochondrial membrane potential depolarization in human MCF7 cells at 60 uM after 12 hrs by TMRM staining-based assay; type: functional, cell-based
A549 [7] = assay: Cytotoxicity against human A549 cells assessed as growth inhibition after 72 hrs by MTT assay; type: functional, cell-based; conditions: A549, 72 h
MCF7 [8] = assay: Cytotoxicity against human MCF7 cells assessed as growth inhibition after 72 hrs by MTT assay; type: functional, cell-based; conditions: MCF7, 72 h
[9] = Cytotoxicity against human MCF10A cells assessed as growth inhibition at 10 uM after 72 hrs by MTT assay relative to control; type: cell-based, MCF-10A; conditions: read-out: GI
[10] = Cytotoxicity against human MCF10A cells assessed as growth inhibition at 40 uM after 72 hrs by MTT assay relative to control; type: cell-based, MCF-10A; conditions: read-out: GI
A549 [11] = assay: Cytotoxicity against human A549 cells assessed as growth inhibition at 40 uM after 72 hrs by MTT assay relative to control; type: functional, cell-based
MCF7 [12] = assay: Cytotoxicity against human MCF7 cells assessed as growth inhibition at 40 uM after 72 hrs by MTT assay relative to control; type: functional, cell-based
MCF7 [13] = assay: Induction of apoptosis in human MCF7 assessed as early apoptotic cells at 20 uM after 10 hrs by FITC-annexin V/propidium iodide staining-based flow cytometric analysis (reference value: 2.38%); type: functional
MCF7 [14] = assay: Induction of apoptosis in human MCF7 assessed as late apoptotic cells at 20 uM after 10 hrs by FITC-annexin V/propidium iodide staining-based flow cytometric analysis (reference value: 1.95%); type: functional
MCF7 [15] = assay: Induction of apoptosis in human MCF7 assessed as necrotic cells at 20 uM after 10 hrs by FITC-annexin V/propidium iodide staining-based flow cytometric analysis (reference value: 1.86%); type: functional
MCF7 [16] = assay: Induction of apoptosis in human MCF7 assessed as viable cells at 20 uM after 10 hrs by FITC-annexin V/propidium iodide staining-based flow cytometric analysis (reference value: 93.8%); type: functional; conditions: MCF7, 10 h, read-out: Activity
A549 [17] = assay: Cytotoxicity against human A549 cells assessed as growth inhibition at 40 uM after 72 hrs by IncuCyte Zoom live cells imaging method; type: functional, cell-based
[18] = target: T1, [Pyruvate dehydrogenase (acetyl-transferring)] kinase isozyme 1, mitochondrial; assay: Inhibition of recombinant N-terminal 6xHis-SUMO-tagged human PDK1 (29 to 436 residues) expressed in Escherichia coli BL-21 assessed as phosphorylation of RYHGHSMSDP at 50 uM after 30 mins by Kinase-Glo luminescent assay
Sus scrofa [19] = species: Sus scrofa; assay: Activation of pig heart PDC assessed as production of NADH at 50 uM in presence of ATP
How it was run: (§2)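 Pig heart PDC (80 µg/ml, carrying intrinsic PDK activity) preincubated 40 min at 37 °C in Mops pH 7.20 buffer with NaF, acetyl-CoA, NADH and DTT. Kinase step 3 min at 37 °C with 55 µM ADP and 100 µM ATP, or no ATP. Stopped with ADP/pyruvate. Residual PDC activity then read as NADH formation at 340 nm, 37 °C, in Tris pH 7.8 with TPP, NAD+, pyruvate and CoA.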

Sus scrofa [20] = species: Sus scrofa; assay: Activation of pig heart PDC assessed as production of NADH at 50 uM in absence of ATP; how it was run: as §2
[21] = target: T1, [Pyruvate dehydrogenase (acetyl-transferring)] kinase isozyme 1, mitochondrial; assay: Inhibition of recombinant N-terminal 6xHis-SUMO-tagged human PDK1 (29 to 436 residues) expressed in Escherichia coli BL-21 assessed as activation of PDC at 50 uM
[22] = target: T1, [Pyruvate dehydrogenase (acetyl-transferring)] kinase isozyme 1, mitochondrial; assay: Inhibition of recombinant N-terminal 6xHis-SUMO-tagged human PDK1 (29 to 436 residues) expressed in Escherichia coli BL-21 assessed as suppression of PDC phosphorylation at S293 at 50 uM after 30 mins by Western blot method
[23] = target: T1, [Pyruvate dehydrogenase (acetyl-transferring)] kinase isozyme 1, mitochondrial; assay: Inhibition of PDK1 in human MCF7 cells assessed as decrease in lactate production at 20 uM after 12 hrs
MCF7 [24] = assay: Cytotoxicity against human MCF7 cells assessed as growth inhibition at 40 uM after 72 hrs by IncuCyte Zoom live cells imaging method; type: functional, cell-based
MCF7 [25] = assay: Reversal of hyperpolarized mitochondrial membrane potential in human MCF7 cells assessed as cells with vital and intact mitochondrial membranes at 10 mM after 12 hrs by JC1 staining-based flow cytometric analysis; type: functional
How it was run: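 MCF-7 treated 12 h, then stained with JC-1. Mitochondrial potential read as the ratio of green J-monomer to red J-aggregate fluorescence, where a higher ratio marks depolarization. P < 0.05 computed against the […] DCA-treated group.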

[26] = Cytotoxicity against human MCF10A cells assessed as growth inhibition at 20 uM after 72 hrs by MTT assay relative to control; type: cell-based, MCF-10A; conditions: read-out: GI
[27] = Cytotoxicity against human MCF10A cells assessed as growth inhibition at 10 mM after 72 hrs by MTT assay relative to control; type: cell-based, MCF-10A; conditions: read-out: GI
MCF7 [28] = assay: Induction of apoptosis in human MCF7 assessed as early apoptotic cells at 10 mM after 10 hrs by FITC-annexin V/propidium iodide staining-based flow cytometric analysis (reference value: 2.38%); type: functional
MCF7 [29] = assay: Induction of apoptosis in human MCF7 assessed as late apoptotic cells at 10 mM after 10 hrs by FITC-annexin V/propidium iodide staining-based flow cytometric analysis (reference value: 1.95%); type: functional
MCF7 [30] = assay: Induction of apoptosis in human MCF7 assessed as necrotic cells at 10 mM after 10 hrs by FITC-annexin V/propidium iodide staining-based flow cytometric analysis (reference value: 1.86%); type: functional
MCF7 [31] = assay: Induction of apoptosis in human MCF7 assessed as viable cells at 10 mM after 10 hrs by FITC-annexin V/propidium iodide staining-based flow cytometric analysis (reference value: 93.8%); type: functional; conditions: MCF7, 10 h, read-out: Activity
Sus scrofa [32] = species: Sus scrofa; assay: Activation of pig heart PDC assessed as production of NADH at 10 mM in presence of ATP
How it was run: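 Pig PDC with its intrinsic PDKs preincubated 40 min at 37 °C at 80 µg/ml in Mops buffer pH 7.20 with acetyl-CoA, NADH, NaF. Kinase step run 3 min at 37 °C after 2.2-fold dilution into buffer with 55 µM ADP and 100 µM ATP, stopped with ADP/pyruvate. Residual PDC activity read as NADH at 340 nm in Tris pH 7.8 with NAD+, pyruvate, CoA, thiamine pyrophosphate.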

[33] = target: T1, [Pyruvate dehydrogenase (acetyl-transferring)] kinase isozyme 1, mitochondrial; conditions: MCF7, 10 mM
[34] = target: T1, [Pyruvate dehydrogenase (acetyl-transferring)] kinase isozyme 1, mitochondrial; conditions: MCF7, 10 mM; remark: listed apart in the source
[35] = target: T1, [Pyruvate dehydrogenase (acetyl-transferring)] kinase isozyme 1, mitochondrial; conditions: MCF7, 10 mM; remark: listed apart in the source
[36] = target: T1, [Pyruvate dehydrogenase (acetyl-transferring)] kinase isozyme 1, mitochondrial; conditions: MCF7, 10 mM; remark: listed apart in the source
[37] = target: T1, [Pyruvate dehydrogenase (acetyl-transferring)] kinase isozyme 1, mitochondrial; conditions: MCF7, 10 mM; remark: listed apart in the source

Row | inhibition [1] | inhibition [2] | inhibition [3] | inhibition [4] | inhibition [18] | Activity (Sus scrofa [19]) | Activity (Sus scrofa [20]) | inhibition [21] | SMILES | Activity (MCF7 [5]) | Activity (MCF7 [6]) | IC50 (A549 [7]) | IC50 (MCF7 [8]) | inhibition at 72 h, 10 µM [9] | inhibition at 72 h, 40 µM [10] | growth inhibition (GI) (A549 [11]) | growth inhibition (GI) (MCF7 [12]) | Activity (MCF7 [13]) | Activity (MCF7 [14]) | Activity (MCF7 [15]) | viability at 20 µM (MCF7 [16]) | other results
1 | Active | Active | Active | Active | Active | inactive | Active | Active | Cc1nc(Cl)c(NC(=O)C(Cl)Cl)c(Cl)n1 | 68.6% | Active | 26 µM | 22.9 µM | 7.57% | 41.6% | Active | Active | 4.43% | 9.87% | 2.7% | 83% | growth inhibition (GI) (A549 [17]): Active; inhibition [22]: Active; inhibition [23]: Active
2 | Active | Active | Active | Active | Active | inactive | Active | Active | O=C(Nc1c(Cl)ncnc1Cl)C(Cl)Cl | 60.1% | Active | 28.4 µM | 19.3 µM | 4.91% | 42.4% | Active | Active | 4.84% | 10.6% | 3.91% | 80.7% | growth inhibition (GI) (MCF7 [24]): Active; inhibition [22]: Active; inhibition [23]: Active
3 | – | – | – | – | – | – | – | – | O=C([O-])C(Cl)Cl.[Na+] [SODIUM DICHLOROACETATE] | 77.7% | – | 23600 µM | 12400 µM | – | – | – | – | – | – | – | – | Activity (MCF7 [25]): 69%; inhibition at 72 h, 20 µM [26]: 3.42%; inhibition at 72 h, 10000 µM [27]: 41.1%; Activity (MCF7 [28]): 3.64%; Activity (MCF7 [29]): 9.94%; Activity (MCF7 [30]): 3.09%; viability at 10000 µM (MCF7 [31]): 83.3%; Activity (Sus scrofa [32]): Active; inhibition [33]: Active; inhibition [34]: Active; inhibition [35]: Active; inhibition [36]: Active; inhibition [37]: Active
